The list is not random: actives were taken first. Their share in the collection is about 0.97%.
Dynein transport = dynein cargo transport inhibition | 3617.4 mouse cells, GR-EGFP nuclear translocation imaging; test concentration mostly 20 µM; stimulated with dexamethasone, 1 µM; hits give low values | z-score, hits read low | 220,000 tested, 0.47% active;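 active = plate z-score of nuclear minus cytoplasmic receptor signal below a set negative limit, without overly bright fluorescence or cell loss, cut at about -3.5 in these data, passing the limit was not always enough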;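 note: z-score of nuclear minus cytoplasmic ring GR-EGFP intensity difference per well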
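Buffer or medium: tet-free, stripped-serum medium; Also added: dexamethasone, 1.0 µM final; Technique: high-content fluorescence imaging after fixation; Times: 48 h induction, 1 h compound, 30 min dex at 37 °C; Read-out: per-cell GR-EGFP intensity, nucleus versus surrounding cytoplasmic ring, well-averaged.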
Mdm2 ligase inh = Mdm2 E3 ligase (human) inhibition; Q00987; cell-based MDM2 ubiquitination luciferase reporter, 2 h; 0 = plate control, 100 = twice control, blank-subtracted; signal enhancement, % at 5 µM; 210,000 tested, 0.11% active;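 active = signal enhancement of 30% or more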;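 note: luminescence tracks abundance of the self-degrading MDM2-luciferase fusion protein; higher signal means inhibition of MDM2 E3 ligase activity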
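Material: stable MDM2–luciferase fusion reporter cells / Quantity: 2000 cells/well / Dosing: single 5 µM compound dose, 0.2% final DMSO / Buffer or medium: DMEM / Schedule: 4 h cell settling then 2 h compound exposure, 37 °C / Detection: luminescence with SteadyLite reagent, 15 min at room temperature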
TNF death inh = blocks TNF-alpha induced death of Jurkat FADD-/- cells | AID 463075 | 220,000 tested, 0.068% active | Jurkat FADD-/- TNF necroptosis rescue, ATP luminescence, 24 h; 0 = TNF only, 100 = no-TNF cells | activation (protection from cell death), % at 10 µM;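 active = activation, meaning protection from cell death, of at least 50% relative to plate controls; inactive = activation below 50%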;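 note: necroptosis triggered by 40 ng/mL TNF-alpha added together with compound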
zVAD death inh = blocks zVAD induced death of L929 cells; L929 zVAD necroptosis rescue, ATP luminescence, 24 h; with zVAD 60 µM; viability rescue, % at 10 µM; 220,000 tested, 0.38% active; AID 1377;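 active = activation, scaled between plate controls, above about 75%, limit read from the data; inactive = activation under that limit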;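 note: 0% = zVAD with DMSO and 100% = DMSO alone without zVAD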
Beta2AR agonist = agonists of human beta-2 adrenergic receptor inducing internalization. P07550. Am2.2-beta2AR cells, FAP receptor internalization, flow cytometry. response, % (test concentration not listed). 340,000 tested, 0.43% active. AID 504454;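 active = response above a set limit, near 3 SD of response in nonfluorescent compounds, cut at about 42% in these data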
Target sequence (P07550 whole entry, looked up): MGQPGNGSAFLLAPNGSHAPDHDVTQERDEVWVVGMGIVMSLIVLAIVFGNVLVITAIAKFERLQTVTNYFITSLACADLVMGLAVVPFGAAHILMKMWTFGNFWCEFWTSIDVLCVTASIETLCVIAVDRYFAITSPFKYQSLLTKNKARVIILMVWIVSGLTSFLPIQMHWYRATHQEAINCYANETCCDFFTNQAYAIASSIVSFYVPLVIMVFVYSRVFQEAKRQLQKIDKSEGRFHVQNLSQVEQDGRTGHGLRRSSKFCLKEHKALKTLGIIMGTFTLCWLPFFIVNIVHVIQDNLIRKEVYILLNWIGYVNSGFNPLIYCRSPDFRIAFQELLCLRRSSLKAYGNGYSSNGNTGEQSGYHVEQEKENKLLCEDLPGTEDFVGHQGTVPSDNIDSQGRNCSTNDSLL
Beta2AR ag CP1 = human beta-2 adrenergic receptor agonism, cherry pick; 1,100 tested, 25% active; shares compounds with Beta2AR agonist; percent response (surface receptor), % at 10 µM; Am2.2-beta2AR cells, FAP surface receptor, flow cytometry; hits give low values;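 active = surface receptor percent response at or below 58%, roughly 3 SD from nonfluorescent compounds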
B2AR FAP counter = counter-screen for beta-2AR agonists: fluorescence in Am2.2 cells; shares compounds with Beta2AR agonist; FAP fluorogen flow cytometry, fluorescence counterscreen; hits give low values; calls only at 10 µM; 1,100 tested, under 10 active; AID 588765;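 active = percent response below a set limit in fluorescence channel 1 and below 50% in channel 8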
The depositor's hits bear a star; i = inactive; . = no result given; ! = not active in a repeat.

SMILES | Dynein transport | Mdm2 ligase inh | TNF death inh | zVAD death inh | Beta2AR agonist | Beta2AR ag CP1 | B2AR FAP counter
c1ccc(OCCCCn2cnc3ccccc32)cc1 | -1.08 | -1.1 | -0.6 | -0.3 | 44.8* | 100.4 | i
Cc1ccc(C2C(C#N)=C(N)Oc3cc(N)ccc32)cc1 (stereo unspecified) | . | . | . | . | 8.6 | . | .
CC1Cc2ccccc2N1C(=O)c1cnc2n(c1=O)CCS2 (stereo unspecified) | 1.44 | -6.7 | -0.1 | -0.2 | -4.5 | . | .
O=C1c2ccccc2C(=O)N1Nc1ccccc1 | 0.452 | -1.1 | 1.8 | -0.1 | 0.5 | . | .
Cc1cc(Cl)c2oc(C(=O)N(C)CCCN3CCOCC3)c(C)c2c1 | . | . | . | . | -1.7 | . | .
CC(Sc1nc(-c2ccccc2)cc(C(F)(F)F)n1)C(=O)N1CCCCC1 (stereo unspecified) | 0.541 | -4.5 | -0.6 | 0.7 | 99.0* | 10.5* | i
CCCc1cc(=O)[nH]c(N2CCN(Cc3ccc4c(c3)OCO4)CC2)n1 | . | . | . | . | -6.7 | . | .
Cc1nc(SCc2nc3c([N+](=O)[O-])cccc3[nH]2)c2oc3ccccc3c2n1 | . | . | . | . | 52.0* | 124.3 | i
CCOc1cc(-c2c(C)c(C)nc(N)c2C#N)ccc1O | -0.144 | 1.4 | 0.7 | 0.6 | 8.8 | . | .
CCSc1nc2ccccc2n1C(=O)c1ccc(S(=O)(=O)N2CCCCCC2)cc1 | 0.482 | -13.7 | 1.4 | 1.9 | 52.8* | 56.6* | i
COc1cc(/C=C/C(=O)N2C(=O)c3cccc(N)c3C2=O)cc(OC)c1OC | -0.316 | 7.0 | 19.6 | -1.1 | 36.6 | . | .
COc1ccc(CC(=O)Nc2ccc3c(c2)C(=O)N(CCC(=O)O)C3=O)cc1 | . | . | . | . | 0.6 | . | .
O=C(OCc1cccc(C(F)(F)F)c1)c1cc(S(=O)(=O)N2CCOCC2)ccc1F | . | . | . | . | 56.5* | 102.9 | i
CCc1ccc(C(=O)N2CCN(c3ccc(NC(=O)c4ccco4)cc3)CC2)cc1 | . | . | . | . | -12.3 | 122.2 | i
CCc1c(C)c(C#N)c2nc3ccccc3n2c1N(C)C | 1.27 | -22.3 | -0.2 | 0.3 | -1.1 | . | .
COc1ccc(OC)c(S(=O)(=O)N2CCCC(C(=O)NCc3cccnc3)C2)c1 (stereo unspecified) | . | . | . | . | 71.3* | 91.6 | i
COc1ccc(OCC(=O)Nc2ccc3c(c2)nc(CCN2CCN(C)CC2)n3C)cc1 | . | . | . | . | 52.4* | 107.5 | i
O=C(c1ccc(-c2ccccc2)cc1)c1ccc([N+](=O)[O-])cc1 | 0.718 | -15.0 | -1.8 | 0.8 | . | . | .
Cc1cccc(OCC(=O)Nc2ccc3c(c2)nc(CCN2CCC(C)CC2)n3C)c1 | . | . | . | . | 2.0 | . | .
COc1ccc(-c2onc(C)c2-c2ccc(C(=O)OC(C)C)o2)c(O)c1 | 0.27 | -17.9 | -2.9 | 0.2 | 3.6 | 117.6 | i
CN(C)CCCNC(=O)/C(=C\c1ccc(-c2ccc(Br)cc2)o1)NC(=O)c1ccccc1 | 0.83 | 5.9 | -6.6 | -2.0 | 31.4 | . | .
COc1ccc(NC(=O)COc2ccc(S(=O)(=O)N3CCOCC3)cc2C)cc1OC | . | . | . | . | 5.5 | 110.8 | i
CCOC(=O)c1c(C)[nH]c(C)c1C(=O)CN1C(=O)NC(CC(C)C)C1=O (stereo unspecified) | 1.85 | 4.9 | -2.1 | 0.0 | -0.1 | . | .
c1ccc(CNc2ncnc3scc(-c4cccs4)c23)nc1 | -0.715 | -6.4 | -5.6 | 55.2 | 5.5 | . | .
O=C(/C=C/c1ccc(S(=O)(=O)N2CCOCC2)cc1)Nc1cc(F)ccc1F | . | . | . | . | 2.2 | . | .
SMILES | Dynein transport | Mdm2 ligase inh | TNF death inh | zVAD death inh | Beta2AR agonist | Beta2AR ag CP1 | B2AR FAP counter
COc1cc2c(cc1OC)C(C)=NC1(CCCCC1)C2 | -0.786 | . | 2.8 | 1.0 | -0.7 | . | .
CCOc1ccc(NC(=O)c2sc3nc(C)nc(N4CCOCC4)c3c2C)cc1 | . | . | . | . | 69.4* | 98.9 | i
C=CCn1c(SCc2ccccc2Cl)nnc1-c1sc2nc(C)cc(C)c2c1N | 0.832 | -8.0 | 0.2 | 2.1 | 110.1* | 17.3* | i
NNC(=O)c1cc2ccccc2cc1NS(=O)(=O)c1ccccc1 | . | . | . | . | -5.5 | . | .
CCC[C@@H]1C[C@@H](C(=O)N[C@@H](C2O[C@H](SC)[C@H](O)[C@@H](O)[C@H]2O)[C@H](C)Cl)N(C)C1 (stereo partly specified) | 1.23 | -20.8 | 0.8 | -0.5 | . | . | .
CCN1CCN(CC(=O)N2N=C(c3cccs3)CC2c2ccc(OC)c(OC)c2)C(=O)C1=O (stereo unspecified) | 2.03 | -33.4 | -0.1 | 0.2 | -2.6 | . | .
Cc1cc(N2CCN(C)CC2)ccc1NC(=O)c1cccc(S(=O)(=O)N2CCc3ccccc3C2)c1 | -0.294 | -6.3 | -14.5 | 51.9 | 42.0* | 82.5 | i
O=C1CC(Sc2ncccn2)C(=O)N1c1ccccc1 (stereo unspecified) | -1.12 | -3.6 | 1.5 | 0.8 | -2.4 | . | .
O=C(CCn1c(=O)[nH]c2ccsc2c1=O)N1CCc2ccccc2C1 | 0.0627 | -1.4 | 0.2 | 1.8 | -27.6 | 149.8 | i
O=C(/C=C/c1ccc(O)cc1)c1ccc(O)cc1O | -1.78 | . | -1.7 | 24.7 | 6.6 | . | .
Clc1cccc(C2Nc3cccc4cccc(c34)N2)c1Cl | . | . | . | . | 5.6 | 93.8 | i
CC(=O)OCCNc1cc(SC(C)C)c2nonc2c1[N+](=O)[O-] | -1.19 | -7.3 | -0.7 | 0.6 | -7.7 | . | .
COC(=O)CSc1nc(NC(C)C)nc(N(C)C)n1 | 1.21 | 8.7 | 0.7 | 10.9 | 5.5 | . | .
CCc1ccc(N(CC(=O)NCc2ccc3c(c2)OCO3)C(=O)c2csnn2)cc1 | . | . | . | . | -0.3 | . | .
Cc1ccc(-c2nnc(Cc3ccc(Cl)cc3)o2)cc1 | -0.109 | -7.6 | 1.4 | 0.9 | -20.8 | . | .
CCc1ccc(C(=O)Nc2ccc(S(=O)(=O)Nc3nc(C)cc(C)n3)cc2)o1 | 0.469 | -4.2 | 1.9 | 0.9 | 54.0* | 105.1 | i
COc1ccccc1CNC(=O)CCn1c(=O)[nH]c2ccsc2c1=O | 0.315 | -2.9 | -1.2 | 0.3 | 2.0 | 53.8*! | i
COc1ccc(-n2nc3c(N4CCC(C(=O)NCc5cccc(C)c5)CC4)nnc(C)c3c2C)cc1 | . | . | . | . | 92.4* | 27.2* | i
COc1ccccc1NC(=O)C1=C(C)N(c2ccccc2)C(=S)NC1c1cccc(C(F)(F)F)c1 (stereo unspecified) | 0.871 | 0.9 | -2.0 | -1.4 | 7.9 | . | .
Nc1c(Cl)cnn(-c2ccccc2)c1=O | . | . | . | . | -4.9 | 112.0 | i
Brc1ccc(-c2nnc(Cc3ccccc3)o2)cc1 | 0.958 | -8.2 | 1.2 | 0.4 | -14.0 | 133.2 | i
CCNC(=O)/C(C#N)=C/c1c(N(Cc2ccccc2)Cc2ccccc2)nc2ccccn2c1=O | -0.182 | -11.2 | -2.1 | -0.2 | 23.0 | . | .

Screens from PubChem BioAssay.
